The list is not random: actives were taken first. Their share in the collection is about 1.7%.
LMPTP inh: LMPTP phosphatase inhibitors, primary screen, biochemical, fluorescence intensity, uHTS. Low molecular weight phosphotyrosine protein phosphatase (Homo sapiens), P24666. recombinant LMPTP-A, OMFP fluorogenic substrate. inhibition, % at 20 µM. hit rate 0.22% among 360,000. AID 651560, 2012;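 active = compounds that cut the enzyme signal by at least half of the control window in the single-dose screen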;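 note: plate controls were DMSO wells with enzyme plus substrate for no effect and substrate without enzyme for full effect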
Target sequence (P24666 whole entry, looked up): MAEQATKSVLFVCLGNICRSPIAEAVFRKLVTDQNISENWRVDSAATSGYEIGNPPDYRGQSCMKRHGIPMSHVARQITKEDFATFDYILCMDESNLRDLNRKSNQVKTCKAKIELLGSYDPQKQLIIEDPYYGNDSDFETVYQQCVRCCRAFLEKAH
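Test system: LMPTP-A phosphatase enzyme. Amount: LMPTP-A at 0.625 nM final in the reaction. Reagent: OMFP substrate, 400 µM final. Times: 50 min at room temperature. Signal: endpoint fluorescence intensity from OMFP dephosphorylation. Read-out basis: % inhibition. Benchmarks: no-enzyme and uninhibited controls.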
STEP block: STEP phosphatase inhibitors, primary screen, biochemical, fluorescence intensity, uHTS; Tyrosine-protein phosphatase non-receptor type 5 (Homo sapiens), P54829; hit rate 0.25% among 360,000; recombinant STEP, OMFP fluorogenic substrate; inhibition, % at 20 µM;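 active = inhibition at 20 µM, scaled per plate between control wells, above about 37%, limit read from the data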;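 note: 0% = DMSO with enzyme and substrate and 100% = substrate only without enzyme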
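System: STEP (striatal-enriched tyrosine phosphatase) enzyme, cell-free; medium: Bis-Tris pH 6.0 buffer with DTT, detergent; dosing: 20 µM, 1% DMSO; times: reaction 20 min, ambient temperature; detection: fluorescence, 480/540 nm; read-out basis: normalized % inhibition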
DNMT1 block: human DNMT1 methyltransferase inhibitors, primary screen, biochemical, molecular beacon, fluorescence, HinP1I cleavage, uHTS; inhibition (reported as % activation of signal), % at 10 µM; AID 588458, 2011; hit rate 0.83% among 360,000; in the data active = inhibition above about 50%
SUMO1 PPI mod: modulators of SUMO1 protein-protein interactions, primary screen, biochemical, uHTS | Small ubiquitin-related modifier 1 (Homo sapiens), P63165 | SUMO1 binding to a labelled peptide, TR-FRET, 1 h | inhibition, % at 20 µM | hit rate 0.33% among 360,000; in the data active = inhibition above about 37%
Target sequence (P63165 whole entry, looked up): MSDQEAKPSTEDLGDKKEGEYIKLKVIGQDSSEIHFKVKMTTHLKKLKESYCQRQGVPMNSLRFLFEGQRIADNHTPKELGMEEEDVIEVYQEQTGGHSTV
Scp-1 inhibitor: Scp-1 phosphatase inhibitors, primary screen, biochemical, colorimetric, uHTS; inhibition, % at 20 µM; Carboxy-terminal domain RNA polymerase II polypeptide A small phosphatase 1 (Homo …; hit rate 0.88% among 340,000; Recombinant Scp1, phosphopeptide, malachite green phosphate absorbance;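 active = inhibition above about 50% at 20 µM, limit read from the data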;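 note: plate controls were DMSO wells with enzyme for no effect and wells lacking enzyme for full effect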
Target sequence (Q9GZU7 76-261 limits assumed): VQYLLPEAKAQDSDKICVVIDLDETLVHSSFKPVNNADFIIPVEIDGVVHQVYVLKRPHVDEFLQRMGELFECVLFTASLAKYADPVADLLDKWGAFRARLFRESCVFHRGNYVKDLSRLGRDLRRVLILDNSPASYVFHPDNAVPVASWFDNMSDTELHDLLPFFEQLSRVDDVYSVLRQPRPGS
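System: truncated SCP-1 phosphatase (76-261aa); medium: Tris acetate buffer pH 5.5 with MgCl2 and Tween-20; incubation: 45 min room-temperature reaction, 5 min colour, 30 min stabiliser; compound: single 20 µM dose, 1% DMSO; reagent: Phosphorylated 17-residue peptide substrate; read-out: % inhibition at 20 µM; technique: colorimetric free-phosphate detection, absorbance 630 nm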
Scp1 confirm: Scp-1 phosphatase inhibitors, retest, confirmation, biochemical, colorimetric, single concentration | shares compounds with Scp-1 inhibitor | recombinant SCP-1 catalytic domain, phosphate release, malachite green absorbance | inhibition, % at 20 µM | hit rate 61% among 2,500 | AID 540281, 2011;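 note: plate controls were DMSO with enzyme for no effect and buffer wells lacking enzyme for full effect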
MG interference: colorimetric readout interference by compounds, confirmation, artefact control for Scp-1 inhibitor project, biochemical, single concentration | shares compounds with Scp-1 inhibitor | 2,500 tested, under 10 active | Colorimetric interference counterscreen, malachite green absorbance 630 nm | apparent inhibition (interference), % at 20 µM;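 note: compounds added after enzyme reaction finished so only phosphate colour detection is probed; plate controls were DMSO wells with completed Scp-1 reaction for no effect and substrate wells lacking enzyme for full effect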
Scp-1 Tm shift: Scp-1 binding by thermal shift, confirmation, orthogonal assay for Scp-1 inhibitor project, biophysical, differential scanning fluorimetry; shares compounds with Scp-1 inhibitor; Recombinant SCP1, Sypro Orange thermal shift Tm; thermal shift relative to vanadate control, % at 40 µM; hit rate 25% among 1,500; AID 540329, 2011;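 active = substances whose mean melting-temperature shift, as a percentage of the reference inhibitor's shift, reaches about 5.3%, limit read from the data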;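 note: 0% = Tm of DMSO wells and 100% = Tm with sodium orthovanadate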
An asterisk follows results filed as active; x = no result shown.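 Rule for the calls, unless noted: active = inhibition of at least 30% at 20 µM; inactive = the rest.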

SMILES	LMPTP inh	STEP block	DNMT1 block	SUMO1 PPI mod	Scp-1 inhibitor	Scp1 confirm	MG interference	others
COc1ccccc1-c1ncn(Cc2cccc(-c3ccccc3)c2)c1-c1ccco1	11	x	x	13	x	x	x
C=CCn1c(COc2cc(C)ccc2C(C)C)nnc1SCC(=O)c1c(N)n(C)c(=O)n(C)c1=O	1	-2	15	2	52*	11	-1
Cc1ccc(NC(=O)/C=C/c2ccco2)nc1	0	-3	11	-11	63*	34*	-15	Scp-1 Tm shift=-5
C=CCN=C1N[C@@H](c2ccccc2)C(C(=O)OC)=C(C)N1CCOC	-1	-1	3	4	19	x	x
CC1CCN(CCCNC(=O)Cn2ncc3c([nH]c4ccccc43)c2=O)CC1	2	0	-1	0	3	x	x
Cc1c(C(=O)NCCN2CCOC2=O)oc2c(F)cccc12	-1	-2	0	2	1	-19	-16
COc1ccccc1N1CCN(C(=O)C(C)CS(=O)(=O)c2ccc3c(c2)NC(=O)CS3)CC1 (centres undefined)	0	7	43	29	59*	63*	-2	Scp-1 Tm shift=-1
CCCc1nc2sc3c(SCC(=O)NCc4ccco4)ncnc3c2c2c1CCC2	4	21	91*	7	82*	59*	-18	Scp-1 Tm shift=2
c1ccc2c(-c3nc4ccccc4[nH]3)cccc2c1	0	-1	0	4	x	x	x
C[n+]1c(/C=C/c2ccc(O)cc2)ccc2ccccc21	3	0	-5	-52	51*	-20	-13
COc1ccc(CN2CCN(C(=O)Cn3nc(C(=O)O)c4ccccc4c3=O)CC2)cc1F	0	0	0	-13	57*	-4	-11
Cc1cccc(C(=O)Nc2ccc(S(=O)(=O)N3CCOCC3)cc2C)c1	0	1	-2	1	7	x	x
COCc1cc(C)c(C#N)c(=S)[nH]1	1	-1	1	-2	53*	6	-1
COc1ccc(S(=O)(=O)/N=C2\C=C(Nc3ccc(O)cc3)C(=O)c3ccccc32)cc1	9	0	41	19	-15	x	x
COc1ccc(NC(=O)CN2C(=O)NC3(CCCCCC3)C2=O)cc1Cl	0	-2	1	2	5	x	x
N#CCCN(NC(=O)OCc1ccccc1)C(=O)OCc1ccccc1	0	-1	-1	4	41	x	x
CCOc1cc(C(=O)N(C)Cc2cc3cc(OC)ccc3[nH]c2=O)cc(OCC)c1OCC	-1	-1	0	-3	15	x	x
O=C(Nc1ccccc1C(=O)O)c1cccc(NC(=O)c2ccccc2Br)c1	0	-1	-6	12	-3	x	x
O=C(NN=C1CCCC1)c1cc(O)cc(O)c1	7	12	8	38	52*	53*	-1	Scp-1 Tm shift=-8
CC1(C)N=C(N)NC(=NCCCOc2ccc([N+](=O)[O-])cc2)N1	0	-1	-3	-19	x	x	x
O=C(CCN1C(=O)/C(=C/c2ccc3c(c2)OCO3)SC1=S)NNC(=O)c1cccnc1	7	2	-2	-12	62*	46*	-9	Scp-1 Tm shift=0
